The target in data set [1] is T1, Phosphatidylinositol 4,5-bisphosphate 3-kinase catalytic subunit delta isoform (Homo sapiens, UniProt O00329).
T1 sequence (O00329 whole entry): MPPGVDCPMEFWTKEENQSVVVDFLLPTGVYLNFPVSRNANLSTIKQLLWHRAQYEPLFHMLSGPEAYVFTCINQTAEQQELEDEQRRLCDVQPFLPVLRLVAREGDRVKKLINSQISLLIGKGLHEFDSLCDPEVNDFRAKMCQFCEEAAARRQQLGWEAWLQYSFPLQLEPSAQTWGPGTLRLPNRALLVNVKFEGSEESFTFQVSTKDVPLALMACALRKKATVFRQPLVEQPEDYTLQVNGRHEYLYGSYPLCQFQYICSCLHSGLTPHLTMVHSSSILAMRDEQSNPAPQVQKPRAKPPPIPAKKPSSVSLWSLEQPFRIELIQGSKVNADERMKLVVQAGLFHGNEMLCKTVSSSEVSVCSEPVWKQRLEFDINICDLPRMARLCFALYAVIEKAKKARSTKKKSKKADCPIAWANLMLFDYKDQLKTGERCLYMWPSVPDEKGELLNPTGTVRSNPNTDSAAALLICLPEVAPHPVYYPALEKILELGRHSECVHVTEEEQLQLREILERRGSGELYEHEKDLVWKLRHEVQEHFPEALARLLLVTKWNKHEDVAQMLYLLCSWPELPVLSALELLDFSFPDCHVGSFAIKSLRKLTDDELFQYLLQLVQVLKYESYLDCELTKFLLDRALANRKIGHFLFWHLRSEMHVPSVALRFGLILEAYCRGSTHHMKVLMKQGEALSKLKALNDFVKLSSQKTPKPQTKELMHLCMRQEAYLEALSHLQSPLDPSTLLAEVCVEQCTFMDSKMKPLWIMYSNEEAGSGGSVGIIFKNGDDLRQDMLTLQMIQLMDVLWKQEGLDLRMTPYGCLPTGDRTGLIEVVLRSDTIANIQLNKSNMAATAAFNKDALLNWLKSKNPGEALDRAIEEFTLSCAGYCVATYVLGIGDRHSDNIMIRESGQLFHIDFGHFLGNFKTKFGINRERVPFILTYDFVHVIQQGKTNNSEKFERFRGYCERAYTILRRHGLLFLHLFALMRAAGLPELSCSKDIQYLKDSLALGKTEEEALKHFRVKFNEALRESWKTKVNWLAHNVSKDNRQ
The experiment in a line: Inhibition of human PI3Kdelta using PIP2 as substrate after 1 hr.

Data set [2] deals with TMD8. The experiment in a line: Antiproliferative activity against human TMD8 cells. It counts as functional, cell-based.
Data set [3] has as its target Serine/threonine-protein kinase mTOR (Homo sapiens, UniProt P42345). The data set is described as follows: Inhibition of mTOR (unknown origin) assessed as reduction in p70S6K phosphorylation.
Data set [4] is described as follows: Tmax in C57BL/6J mouse at 3 mg/kg, po measured up to 30 hrs by LC-MS/MS analysis. It counts as ADME, organism-based. The conditions noted are these: in vivo. In outline:
(§1)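 Male C57BL/6J mice (n = 6) received single doses of 3 mg/kg po or 1 mg/kg iv. Plasma concentrations were measured by LC-MS. Values are mean ± SD. Oral bioavailability (%F) was calculated from the ratio to iv AUC.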

A short description of data set [5]: Cmax in C57BL/6J mouse at 3 mg/kg, po measured up to 30 hrs by LC-MS/MS analysis. It counts as ADME, organism-based. On the set-up: dose 3 mg/kg, route oral. The conditions noted are these: in vivo. The gist of the method:
as §1

A short description of data set [6]: Half life in C57BL/6J mouse at 3 mg/kg, po measured up to 30 hrs by LC-MS/MS analysis. It counts as ADME, organism-based. The note with it: in vivo. In outline:
as §1

Data set [7] can be described thus: Clearance in C57BL/6J mouse at 1 mg/kg, iv measured up to 30 hrs by LC-MS/MS analysis. The conditions noted are these: in vivo. The class given is ADME, organism-based. The gist of the method:
as §1

The nature of data set [8]: AUC (0 to infinity) in C57BL/6J mouse 3 mg/kg, po measured up to 30 hrs by LC-MS/MS analysis. The class given is ADME, organism-based. On the set-up: dose 3 mg/kg, route oral, time infinity. The note with it: in vivo. The gist of the method:
(§2)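 Single-dose PK in male C57BL/6J mice (n = 6), dosed 1 mg/kg iv or 3 mg/kg orally. Plasma drug levels were measured by LC-MS, and PK parameters (Tmax, Cmax, t1/2, Cl, AUC, %F) were derived. Values are given as mean ± SD. Oral bioavailability was calculated against the iv AUC.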

Data set [9] in a line: AUC (0 to infinity) in C57BL/6J mouse 1 mg/kg, iv measured up to 30 hrs by LC-MS/MS analysis. The class given is ADME, organism-based. More on the design: dose 1 mg/kg, time infinity, route intravenous. The note with it: in vivo. The gist of the method: as §2
The nature of data set [10]: Oral bioavailability in C57BL/6J mouse at 3 mg/kg measured up to 30 hrs by LC-MS/MS analysis. It counts as ADME, organism-based. The note with it: in vivo. The gist of the method: as §1
The nature of data set [11]: Toxicity in DBA1/J mouse assessed as reduction in body weight at 60 mg/kg, po […] measured thrice per week. It counts as organism-based. The note with it: in vivo, 336 h.
The subject of data set [12] is Mus musculus. The experiment in a line: Antiarthritic activity in complete Freund's adjuvant-induced DBA1/J mouse arthritis model assessed as inhibition in clinical arthritis score at 60 mg/kg, po administered for 14 days relative to control. The note with it: in the assay text read “4 weeks” for “14 days”. It counts as functional, organism-based. The gist of the method:
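Male DBA1j mice had arthritis induced with a collagen mixture and were enrolled once clinical signs appeared. Animals were split into four groups of eight: vehicle, a positive control and two doses of test compound. Treatment ran four weeks. The read-out was percentage inhibition of clinical arthritis score versus the vehicle group.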

Data set [13] has as its target Phosphatidylinositol 4,5-bisphosphate 3-kinase catalytic subunit alpha isoform (Homo sapiens, UniProt P42336). The experiment in a line: Inhibition of human PI3Kalpha using PIP2 as substrate after 1 hr.
The target in data set [14] is Phosphatidylinositol 4,5-bisphosphate 3-kinase catalytic subunit beta isoform (Homo sapiens, UniProt P42338). The data set is described as follows: Inhibition of human PI3Kbeta using PIP2 as substrate after 1 hr.
The target of data set [15] is Phosphatidylinositol 4,5-bisphosphate 3-kinase catalytic subunit gamma isoform (Homo sapiens, UniProt P48736). The experiment in a line: Inhibition of human PI3Kgamma using PIP2 as substrate after 1 hr.

These results are taken from ChEMBL document CHEMBL4390691, “Discovery of 1,3-dihydro-2H-imidazo[4,5-c]quinolin-2-ones based novel, potent and PI3Kδ selective inhibitors” (Bioorg Med Chem Lett, 2019).

Structures are written as SMILES. pIC50: −log10 of the molar value. The source made the active and inactive calls. The rule behind the calls is not given here.

Chain of Phosphatidylinositol 4,5-bisphosphate 3-kinase catalytic subunit gamma isoform (P48736 whole entry, canonical isoform): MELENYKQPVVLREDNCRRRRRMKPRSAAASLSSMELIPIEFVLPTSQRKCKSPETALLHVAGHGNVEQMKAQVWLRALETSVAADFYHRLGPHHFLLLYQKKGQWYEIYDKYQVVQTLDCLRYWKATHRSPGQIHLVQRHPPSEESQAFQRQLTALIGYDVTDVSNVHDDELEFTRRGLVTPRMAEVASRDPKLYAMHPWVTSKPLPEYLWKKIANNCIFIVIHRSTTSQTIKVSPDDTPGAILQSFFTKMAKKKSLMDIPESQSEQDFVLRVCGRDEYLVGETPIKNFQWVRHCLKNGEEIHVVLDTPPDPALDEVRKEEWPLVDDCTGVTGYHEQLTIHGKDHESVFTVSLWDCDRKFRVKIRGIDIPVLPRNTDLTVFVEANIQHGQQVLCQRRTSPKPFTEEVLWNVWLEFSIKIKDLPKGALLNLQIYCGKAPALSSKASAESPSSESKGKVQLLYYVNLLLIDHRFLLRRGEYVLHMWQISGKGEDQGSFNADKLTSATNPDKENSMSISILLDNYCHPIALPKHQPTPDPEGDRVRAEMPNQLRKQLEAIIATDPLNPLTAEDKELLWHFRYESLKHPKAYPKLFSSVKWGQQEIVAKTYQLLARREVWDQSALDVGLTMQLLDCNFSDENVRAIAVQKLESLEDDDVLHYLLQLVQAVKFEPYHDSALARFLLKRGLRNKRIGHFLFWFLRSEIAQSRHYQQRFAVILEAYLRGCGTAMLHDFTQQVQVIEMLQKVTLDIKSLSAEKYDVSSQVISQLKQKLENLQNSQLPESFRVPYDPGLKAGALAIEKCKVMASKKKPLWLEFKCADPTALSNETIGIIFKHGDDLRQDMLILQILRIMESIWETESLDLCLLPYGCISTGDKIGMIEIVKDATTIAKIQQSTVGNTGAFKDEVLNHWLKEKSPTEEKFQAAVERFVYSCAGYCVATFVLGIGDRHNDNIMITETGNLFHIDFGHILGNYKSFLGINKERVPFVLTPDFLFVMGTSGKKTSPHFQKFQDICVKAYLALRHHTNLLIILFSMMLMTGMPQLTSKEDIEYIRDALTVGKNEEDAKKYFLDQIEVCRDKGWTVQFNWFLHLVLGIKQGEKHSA
Chain of Phosphatidylinositol 4,5-bisphosphate 3-kinase catalytic subunit beta isoform (P42338 whole entry, canonical isoform): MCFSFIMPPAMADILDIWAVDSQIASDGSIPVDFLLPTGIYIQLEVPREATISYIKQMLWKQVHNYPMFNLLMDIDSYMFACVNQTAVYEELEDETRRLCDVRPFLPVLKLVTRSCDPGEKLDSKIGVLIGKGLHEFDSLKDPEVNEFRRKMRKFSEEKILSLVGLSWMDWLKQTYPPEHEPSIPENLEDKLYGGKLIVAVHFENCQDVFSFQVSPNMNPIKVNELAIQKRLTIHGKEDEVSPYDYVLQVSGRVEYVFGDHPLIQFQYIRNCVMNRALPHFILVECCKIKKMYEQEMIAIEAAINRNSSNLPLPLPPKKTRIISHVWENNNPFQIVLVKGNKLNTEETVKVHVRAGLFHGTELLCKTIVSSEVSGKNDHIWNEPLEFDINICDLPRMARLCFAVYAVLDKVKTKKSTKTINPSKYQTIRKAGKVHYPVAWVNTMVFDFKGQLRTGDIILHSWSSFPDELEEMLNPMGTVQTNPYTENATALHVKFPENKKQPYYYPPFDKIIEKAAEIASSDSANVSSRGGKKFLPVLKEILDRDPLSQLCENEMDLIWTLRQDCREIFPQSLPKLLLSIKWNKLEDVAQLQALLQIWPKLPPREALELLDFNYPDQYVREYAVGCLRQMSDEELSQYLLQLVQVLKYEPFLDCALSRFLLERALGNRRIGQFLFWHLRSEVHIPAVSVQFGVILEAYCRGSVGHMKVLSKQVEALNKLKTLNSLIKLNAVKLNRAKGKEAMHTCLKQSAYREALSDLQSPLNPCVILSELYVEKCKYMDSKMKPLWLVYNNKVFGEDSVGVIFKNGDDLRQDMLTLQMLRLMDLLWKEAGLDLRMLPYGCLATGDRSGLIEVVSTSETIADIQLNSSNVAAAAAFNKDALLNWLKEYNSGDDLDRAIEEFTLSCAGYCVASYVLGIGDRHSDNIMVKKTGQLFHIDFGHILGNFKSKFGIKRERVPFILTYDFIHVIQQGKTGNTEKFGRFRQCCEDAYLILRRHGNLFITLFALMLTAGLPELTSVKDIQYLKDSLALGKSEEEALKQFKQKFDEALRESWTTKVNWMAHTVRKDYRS
Chain of Phosphatidylinositol 4,5-bisphosphate 3-kinase catalytic subunit alpha isoform (P42336 whole entry, looked up, canonical isoform): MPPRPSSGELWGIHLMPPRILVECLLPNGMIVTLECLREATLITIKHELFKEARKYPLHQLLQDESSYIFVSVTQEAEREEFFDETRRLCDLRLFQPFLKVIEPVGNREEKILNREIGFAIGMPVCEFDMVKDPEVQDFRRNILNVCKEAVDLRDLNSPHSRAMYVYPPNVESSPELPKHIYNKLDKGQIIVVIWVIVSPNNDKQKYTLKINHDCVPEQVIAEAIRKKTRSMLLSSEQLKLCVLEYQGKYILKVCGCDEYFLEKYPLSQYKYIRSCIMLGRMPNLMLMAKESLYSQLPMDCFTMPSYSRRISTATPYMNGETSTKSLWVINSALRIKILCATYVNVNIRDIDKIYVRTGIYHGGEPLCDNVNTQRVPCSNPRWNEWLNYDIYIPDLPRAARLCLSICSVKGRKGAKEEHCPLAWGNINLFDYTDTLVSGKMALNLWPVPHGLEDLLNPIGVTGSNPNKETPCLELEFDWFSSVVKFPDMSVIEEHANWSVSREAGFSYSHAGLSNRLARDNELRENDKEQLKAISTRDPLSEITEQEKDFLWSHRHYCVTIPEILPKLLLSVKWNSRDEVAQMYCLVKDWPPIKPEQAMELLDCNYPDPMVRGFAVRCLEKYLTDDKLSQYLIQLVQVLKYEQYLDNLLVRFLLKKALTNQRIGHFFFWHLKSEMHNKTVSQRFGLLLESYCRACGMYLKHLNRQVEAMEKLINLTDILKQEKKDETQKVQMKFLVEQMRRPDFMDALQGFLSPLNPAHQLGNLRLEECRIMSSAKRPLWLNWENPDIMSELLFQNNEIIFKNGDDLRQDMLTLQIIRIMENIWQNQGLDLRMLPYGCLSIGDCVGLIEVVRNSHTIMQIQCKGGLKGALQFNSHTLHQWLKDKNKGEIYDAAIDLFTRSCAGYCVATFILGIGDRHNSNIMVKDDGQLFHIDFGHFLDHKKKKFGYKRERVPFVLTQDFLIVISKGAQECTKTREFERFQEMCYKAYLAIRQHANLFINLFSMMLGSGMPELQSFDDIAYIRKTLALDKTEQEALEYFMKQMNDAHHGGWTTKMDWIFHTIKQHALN

Broadly, the pIC50 is the IC50 on a negative log10 scale, so that one unit is a factor of ten. As to `COc1ccc(Cn2c(=O)n(C)c3c4cc(-c5cccnc5)ccc4ncc32)cc1`, the pIC50 in [1] was 7.70.

On to `CC[C@H](Nc1ncnc2[nH]cnc12)c1nc2cccc(F)c2c(=O)n1-c1ccccc1` [IDELALISIB], for which the pIC50 is 6.10 in data set [2] and < 6.00 in data set [3].

For the compound `Cc1ccc(Cn2c(=O)n(C)c3c4cc(-c5cnc6ccccc6c5)ccc4ncc32)cc1`, the pIC50 in [1] was 7.74.

`COc1ccc(Cn2c(=O)n(C)c3c4cc(-c5cnc(OC)c(C)c5)ccc4ncc32)cc1`: the pIC50 in [1] was 7.95.

By Tmax is commonly meant the time at which the peak concentration occurs. For orientation: Cmax means the peak of the concentration-time curve. Usually half-life stands for the time in which the quantity being followed falls by half. The low end stands for fast loss, the high end for slow loss. As a reminder, the clearance is a measure of how efficiently the substance is removed, as volume per time. Low values mean inefficient removal, high ones efficient removal. For orientation: AUC means concentration integrated over time. A lower AUC goes with low exposure. As usually defined, the bioavailability is dose-corrected exposure relative to a reference, in per cent. As for `Cn1c(=O)n(-c2ccc(C(C)(C)C#N)cc2)c2c3cc(-c4cnc5ccccc5c4)ccc3ncc21` [DACTOLISIB], the Tmax in data set [4] is 0.21 h. In [5], the Cmax turned out to be 274 ng/mL. In addition, the half-life in data set [6] was 1.88 h. Besides, the clearance in data set [7] came to 72.5 mL/min/kg. For the same compound, the AUC came out at 244 ng·h/mL in data set [8] and 215 ng·h/mL in data set [9]. In [10], this compound returned a bioavailability of 37.8%. In addition, the Activity result in [11] is recorded as “Toxic”. For the same compound, the inhibition result in data set [12] was “Active”.

As to `COc1ccc(Cn2c(=O)n(C)c3cnc4ccc(-c5cnc(OC)c(NS(C)(=O)=O)c5)cc4c32)cc1`, the pIC50 was 8.39 in data set [1]; 6.54 in data set [13]; 6.62 in [14]; 7.38 in data set [15]; 6.24 in [3].

In [1], `COc1ccc(Cn2c(=O)n(C)c3c4cc(-c5ccc(OC)nc5)ccc4ncc32)cc1` showed a negative-log IC50 (pIC50) of 7.94.

`COc1ccc(Cn2c(=O)n(C)c3c4cc(-c5ccccc5)ccc4ncc32)cc1`: the pIC50 in data set [1] was 7.53.

`COc1ccc(Cn2c(=O)n(C)c3c4cc(-c5cnc(OC)c(NS(=O)(=O)C6CC6)c5)ccc4ncc32)cc1`: in data set [1], the pIC50 is 8.23.

The compound `COc1ccc(Cn2c(=O)n(C)c3c4cc(-c5cnc(OC)c(NS(=O)(=O)C(C)C)c5)ccc4ncc32)cc1` showed a pIC50 in [1] of 8.21.

Regarding `CC(C)c1ccc(Cn2c(=O)n(C)c3c4cc(-c5cnc6ccccc6c5)ccc4ncc32)cc1`, in data set [1], the pIC50 is 7.55.

In the case of `COc1ccc(Cn2c(=O)n(C)c3c4cc(-c5cnc6ccccc6c5)ccc4ncc32)cc1`, the pIC50 in data set [1] was 8.02; in data set [13], 6.38; in data set [14], 6.47; in data set [15], 7.42; in data set [3] it was 6.17. Further, the Tmax in data set [4] is 0.38 h. Further, the concentration in data set [5] peaked (Cmax) at 128 ng/mL. The same compound had a half-life in data set [6] of 2.31 h. Besides, the clearance in data set [7] came to 22.9 mL/min/kg. Moreover, the AUC in [8] stood at 329 ng·h/mL; in data set [9], 743 ng·h/mL. Moreover, the bioavailability in data set [10] was determined as 14.8%.
